Data reported in ChEMBL document CHEMBL3352816, “Synthesis and antiproliferative activity of imidazo[2,1-b][1,3,4]thiadiazole derivatives” (Bioorg Med Chem Lett, 2014).
Calls of active or inactive are those of the source. The calls are words filed in the database; no cut-off is given here.

Assays:
REH [1] = test: Induction of apoptosis in human REH cells assessed as caspase 8 cleavage after 48 hrs by Western blot analysis; format: functional, cell-based
Method in brief: (§1)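 Reh cell lysates were prepared after 48 h treatment at 500 nM and 1 µM, with DMSO-treated cells as control. Western blotting used primary antibodies against KU70, PARP1, caspase 3, BID, caspase 9, FAS and caspase 8, with tubulin also probed.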

REH [2] = test: Induction of apoptosis in human REH cells assessed as induction of ROS production at 1 uM after 15 mins by flow cytometric analysis (reference value: 0.09 %); format: functional
REH [3] = test: Cytotoxicity against human REH cells assessed as reduction in cell viability after 24 to 72 hrs by trypan blue exclusion assay; format: functional, cell-based
Method in brief: (§2)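 Reh, K562 and Nalm6 leukemic cells were treated with 10, 50, 100 and 250 µM or with 0.1, 0.5, 1, 5 and 10 µM (compounds dissolved in DMSO). Viability was scored by trypan blue after 24, 48 and 72 h. DMSO-treated cells served as vehicle control.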

REH [4] = test: Induction of apoptosis in human REH cells assessed as change in caspase 9 expression at 1 uM after 48 hrs by Western blot analysis; format: functional, cell-based; method in brief: as §1
REH [5] = test: Induction of apoptosis in human REH cells assessed as induction of ROS production at 5 uM after 10 mins by flow cytometric analysis (reference value: 0.33 %); format: functional
REH [6] = test: Induction of apoptosis in human REH cells assessed as induction of ROS production at 1 uM after 10 mins by flow cytometric analysis (reference value: 0.09 %); format: functional
REH [7] = test: Induction of apoptosis in human REH cells assessed as late apoptotic cells at 1 uM after 48 hrs using annexin-v-FITC/propidium iodide by FACS analysis (reference value: 5.51 %); format: functional
REH [8] = test: Induction of apoptosis in human REH cells assessed as dead cells at 1 uM after 48 hrs using annexin-v-FITC/propidium iodide by FACS analysis (reference value: 0.03 %)
REH [9] = test: Cell cycle arrest in human REH cells assessed as reduction of cells in G2/M phase after 48 hrs using propidium iodide by FACS analysis; format: functional, cell-based
Method in brief: (§3)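 Reh and Nalm6 cells exposed 48 h to 0.1, 0.5, 1 and 5 µM, harvested, stained with propidium iodide and analysed by flow cytometry. Gated fractions were sub G1, G1, S and G2. DMSO-treated cells served as vehicle control. Three independent experiments for Reh and two for Nalm6.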

REH [10] = test: Induction of apoptosis in human REH cells assessed as induction of ROS production at 500 nM after 10 mins by flow cytometric analysis (reference value: 0.33 %); format: functional
REH [11] = test: Induction of apoptosis in human REH cells assessed as induction of ROS production at 1 uM after 60 mins by flow cytometric analysis (reference value: 0.09 %); format: functional
REH [12] = test: Induction of apoptosis in human REH cells assessed as loss of mitochondrial membrane potential at 1 uM after 48 hrs using Jc-1 staining by flow cytometric analysis; format: functional, cell-based
Method in brief: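 Mitochondrial membrane potential in Reh cells after 48 h at 0.1, 0.5, 1 and 5 µM. Cells stained with JC-1 and analysed by flow cytometry as the ratio of red (aggregate) to green (monomer) fluorescent cells. 2,4-DNP-treated cells served as positive control.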

REH [13] = test: Induction of apoptosis in human REH cells assessed as induction of ROS production at 100 nM after 10 mins by flow cytometric analysis (reference value: 0.33 %); format: functional
K562 [14] = test: Cytotoxicity against human K562 cells assessed as reduction in cell viability at 0.1 to 10 uM by trypan blue exclusion assay; format: functional, cell-based; conditions: TDE = time-dependent effect; method in brief: as §2
REH [15] = test: Induction of apoptosis in human REH cells assessed as caspase 3 cleavage after 48 hrs by Western blot analysis; format: functional, cell-based; method in brief: as §1
REH [16] = test: Induction of apoptosis in human REH cells assessed as reduction of KU70 protein expression at 1 uM after 48 hrs by Western blot analysis; format: functional, cell-based
Method in brief: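 Reh cells exposed 48 h to 500 nM or 1 µM, with DMSO-treated cells as control; cell lysates probed by western blot with specific primary antibodies against KU70, PARP1, caspases 3, 8 and 9, BID and FAS; tubulin shown as loading reference.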

[17] = Cell cycle arrest in human NALM6 cells assessed as reduction of cells in G1 phase after 48 hrs using propidium iodide by FACS analysis; format: functional, cell-based; conditions: NALM-6; method in brief: as §3
REH [18] = test: Cytotoxicity against human REH cells assessed as reduction in cell viability at 3 uM after 24 to 72 hrs by trypan blue exclusion assay; format: functional, cell-based
NALM-6 [19] = test: Cytotoxicity against human NALM6 cells assessed as reduction in cell viability after 24 to 72 hrs by trypan blue exclusion assay; format: functional, cell-based; method in brief: as §2
K562 [20] = test: Cytotoxicity against human K562 cells assessed as reduction in cell viability after 24 to 72 hrs by trypan blue exclusion assay; format: functional, cell-based; method in brief: as §2
[21] = Growth inhibition of human Melanoma cells; format: functional; conditions: Melanoma cell
[22] = Cell cycle arrest in human NALM6 cells assessed as reduction of cells in G2/M phase after 48 hrs using propidium iodide by FACS analysis; format: functional, cell-based; conditions: NALM-6; method in brief: as §3
REH [23] = test: Induction of apoptosis in human REH cells assessed as induction of ROS production at 1 uM after 30 mins by flow cytometric analysis (reference value: 0.09 %); format: functional
REH [24] = test: Cell cycle arrest in human REH cells assessed as reduction of cells in S phase after 48 hrs using propidium iodide by FACS analysis; format: functional, cell-based; method in brief: as §3
REH [25] = test: Induction of apoptosis in human REH cells assessed as early apoptotic cells at 1 uM after 48 hrs using annexin-v-FITC/propidium iodide by FACS analysis (reference value: 6.05 %); format: functional
REH [26] = test: Cell cycle arrest in human REH cells assessed as accumulation at subG1 phase after 48 hrs using propidium iodide by FACS analysis; format: functional, cell-based; method in brief: as §3
[27] = Cell cycle arrest in human NALM6 cells assessed as accumulation at subG1 phase after 48 hrs using propidium iodide by FACS analysis; format: functional, cell-based; conditions: NALM-6; method in brief: as §3
[28] = Growth inhibition of human Breast cancer cells; format: functional; conditions: Cancer cell lines
NALM-6 [29] = test: Cytotoxicity against human NALM6 cells assessed as reduction in cell viability at 0.1 to 10 uM by trypan blue exclusion assay; format: functional, cell-based; conditions: TDE = time-dependent effect; method in brief: as §2
[30] = Growth inhibition of human NSCLC cells; format: functional
REH [31] = test: Induction of apoptosis in human REH cells assessed as reduction of BID at 1 uM after 48 hrs by Western blot analysis; format: functional, cell-based; method in brief: as §1
REH [32] = test: Induction of apoptosis in human REH cells assessed as induction of ROS production at 1 uM after 10 mins by flow cytometric analysis (reference value: 0.33 %); format: functional
[33] = Growth inhibition of human Prostate cancer cells; format: functional; conditions: Cancer cell lines
REH [34] = test: Induction of apoptosis in human REH cells assessed as viable cells at 1 uM after 48 hrs using annexin-v-FITC/propidium iodide by FACS analysis (reference value: 88.41 %); format: functional; conditions: read-out: Activity

With `O=Cc1c(-c2ccc(Br)cc2)nc2sc(Cc3ccccc3)nn12` the Activity (REH [1]) was “Active”, the Activity (REH [2]) was 0.09% and the Activity (REH [3]) was “Dose-dependent effect”. The Activity (REH [4]) was “inactive”, the Activity (REH [5]) was 0.62% and the Activity (REH [6]) was 0.36%. The Activity (REH [7]) was 51.32%, the Activity (REH [8]) was 0.42% and the Activity (REH [9]) was “Dose-dependent effect”. For the same compound, the Activity (REH [10]) was 0.86%, the Activity (REH [11]) was 0.12% and the Activity (REH [12]) was “Dose-dependent effect”. For the same compound, the Activity (REH [13]) was 0.77%, the Activity (K562 [14]) was “tde” and the Activity (REH [15]) was “Dose-dependent effect”. For the same compound, the Activity (REH [16]) was “Active”, the Activity [17] was “Dose-dependent effect” and the Activity (REH [18]) was “Active”. For the same compound, the Activity (NALM-6 [19]) was “Dose-dependent effect”, the Activity (K562 [20]) was “Dose-dependent effect” and the GI50 [21] was 3.2 µM. The LC50 [21] was 81.3 µM, the TGI [21] was 19.5 µM and the Activity [22] was “Dose-dependent effect”. For the same compound, the Activity (REH [23]) was 0.06%, the Activity (REH [24]) was “Dose-dependent effect” and the Activity (REH [25]) was 43.03%. The Activity (REH [26]) was “Dose-dependent effect”, the Activity [27] was “Dose-dependent effect” and the GI50 [28] was 3.5 µM. The TGI [28] was 28.2 µM, the Activity (NALM-6 [29]) was “tde” and the GI50 [30] was 4.2 µM. The LC50 (concentration killing 50% of cells) [30] was 95.5 µM, the TGI [30] was 30.2 µM and the Activity (REH [31]) was “Active”. For the same compound, the Activity (REH [32]) was 0.28%, the GI50 [33] was 3 µM and the TGI [33] was 24.6 µM. It also gave a viability at 1 µM (REH [34]) of 5.23%.
